22 compounds from ChEMBL document CHEMBL1149846, “The role of lipophilicity in determining binding affinity and functional activity for 5-HT2A receptor ligands” (Bioorg Med Chem, 2008) can be followed below.

The target of assay [1] is 5-hydroxytryptamine receptor 2A (Rattus norvegicus) (UniProt P14842). The assay is described as follows: Agonist activity at Sprague-Dawley rat 5HT2A receptor by drug discrimination assay. In kind it is functional. The following applies: filed as agonist.
Assay [2] concerns the target T1, 5-hydroxytryptamine receptor 2A (Rattus norvegicus, UniProt P14842). The assay is described as follows: Displacement of [3H]MDL100907 from 5HT2A receptor in Sprague-Dawley rat brain by liquid scintillation spectroscopy. In outline: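 Frontal cortex from male Sprague-Dawley rat brains, washed in 50 mM Tris-HCl pH 7.4 and resuspended in buffer with 0.5 mM Na2EDTA, 10.0 μM pargyline, 5.7 mM CaCl2 and 0.1% ascorbate. Cinanserin (10 μM) defined nonspecific binding. Bound label was collected by GF/C filtration and counted. Values from ≥3 experiments, each in triplicate.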
In general terms: In a radioligand displacement assay an active substance lowers the binding of a labelled ligand.

In assay [3] the target is 5-hydroxytryptamine receptor 2A (Rattus norvegicus) (UniProt P14842). The assay is described as follows: Antagonist activity at Sprague-Dawley rat 5HT2A receptor by drug discrimination assay. It is filed as functional. The following applies: filed as antagonist.
The target of assay [4] is T1, 5-hydroxytryptamine receptor 2A. The assay is described as follows: Displacement of [3H]ketanserin from 5HT2A receptor in Sprague-Dawley rat brain by liquid scintillation spectroscopy.

Chain of 5-hydroxytryptamine receptor 2A (Rattus norvegicus) (P14842 whole entry): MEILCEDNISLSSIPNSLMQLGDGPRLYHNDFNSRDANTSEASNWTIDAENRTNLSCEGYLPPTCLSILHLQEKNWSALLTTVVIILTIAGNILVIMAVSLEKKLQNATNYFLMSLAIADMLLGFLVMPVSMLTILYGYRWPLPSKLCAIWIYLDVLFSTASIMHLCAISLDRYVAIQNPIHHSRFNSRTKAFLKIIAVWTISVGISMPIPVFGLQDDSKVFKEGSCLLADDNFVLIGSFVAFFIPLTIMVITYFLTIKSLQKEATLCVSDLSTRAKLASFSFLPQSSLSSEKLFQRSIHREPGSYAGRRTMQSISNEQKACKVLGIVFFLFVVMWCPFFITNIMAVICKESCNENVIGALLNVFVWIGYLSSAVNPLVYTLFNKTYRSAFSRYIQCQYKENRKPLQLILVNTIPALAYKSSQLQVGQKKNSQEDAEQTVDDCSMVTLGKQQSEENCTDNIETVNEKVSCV
T1 sequence (P14842 whole entry): as above

As to `CN(C)CCc1c[nH]c2ccccc12`, the Efficacy entry in assay [1] is “Agonist”. The affinity in assay [2] corresponds to a Ki of 1640 nM.

As to `CN(C)CCc1c[nH]c2sccc12`, the inhibitory constant (Ki) (as a rule, the dissociation constant of the complex between target and ligand, obtained from inhibition or displacement) in assay [2] came to 3680 nM. The Efficacy result in assay [3] is “Antagonist”.

`CN(C)CCc1c[nH]c2ccsc12` gave a Ki in assay [2] of 4610 nM. Besides, the Efficacy entry in assay [3] is “Antagonist”.

With `COc1cc(CCN)cc(OC)c1OCCc1ccccc1`, the Ki in assay [4] was 59 nM. For the same compound, the Efficacy entry in assay [3] is “Antagonist”.

`COc1cc(CCN)cc(OC)c1OC`: the Efficacy entry in assay [1] is “Agonist”.

In the case of `Cc1nc2sccn2c(=O)c1CCN1CCC(=C(c2ccc(F)cc2)c2ccc(F)cc2)CC1`, in assay [3], the Efficacy entry was “Antagonist”.

For the compound `NCCc1c2c(c(Br)c3c1OCC3)OCC2`, the Efficacy result in assay [1] was “Agonist”.

On to `NCCc1c2c(cc3c1OCC3)OCC2`, for which the Efficacy result in assay [1] is “Agonist”.

For the compound `COc1cc(C)cc(OC)c1CC(C)N` (racemic), affinity in assay [4] was put at a Ki of 351 nM. Besides, in assay [1], the Efficacy entry is “Agonist”.

In turn, `CSc1c2c(c(CC(C)N)c3c1OCC3)CCO2` (racemic) registered an inhibition constant Ki in assay [2] of 476 nM.

Take `COc1cc2c(cc1Br)OCCC(N)C2` (racemic): in assay [4], the Ki was 422 nM.

In the case of `CSc1cc(CC(C)N)c(SC)cc1C` (racemic), the Ki in assay [4] is 177 nM. Moreover, in assay [3], the Efficacy result is “Antagonist”.

As for `CC(N)Cc1c2ccccc2c(Br)c2ccccc12` (racemic), the inhibition constant (Ki) in assay [2] came out at 313 nM. Besides, in assay [3], the Efficacy entry was “Antagonist”.

In the case of `CC(N)Cc1cc(F)c(Br)cc1F` (racemic), affinity in assay [2] was put at a Ki of 2510 nM. Moreover, the Efficacy entry in assay [3] is “Antagonist”.

In turn, `COc1cc(CC(C)N)c(OC)cc1I` (racemic) returned a Ki in assay [4] of 19 nM. In addition, the Efficacy entry in assay [1] is “Agonist”.

In turn, `COc1cc(C(F)(F)F)c(OC)cc1CC(C)N` (racemic) displayed a Ki in assay [4] of 33 nM. Moreover, the Efficacy result in assay [1] is “Agonist”.

As to `CC(N)Cc1c2c(c(Br)c3c1OCC3)OCC2` (racemic), the Efficacy result in assay [1] was “Agonist”.

`CC(N)Cc1c2ccoc2c(Br)c2ccoc12` (racemic): the Efficacy result in assay [1] was “Agonist”.

Consider `CCc1cc(OC)c(CC(C)N)cc1OC` (racemic), for which, in assay [1], the Efficacy entry is “Agonist”.

`COc1cc(CC(C)N)c(OC)cc1Br` (racemic): the Efficacy result in assay [1] was “Agonist”.

In assay [4], `COc1cc(CC(C)N)c(OC)cc1C` (racemic) [DOM] yielded an inhibition constant (Ki) of 100 nM.

Regarding `CN(C)CCc1c[nH]c2cccc(O)c12` [PSILOCIN], in assay [1], the Efficacy entry was “Agonist”. The Ki in assay [2] came to 323 nM.
